Screening results as filed in PubChem.
GalR3 antagonist: antagonists of human GalR3; HEK293 GalR3-CNG cAMP membrane potential fluorescence; galR3 body fused to GalR1 C-terminus; inhibition, % at 3 µM; 360,000 tested, 0.44% active;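 active means inhibition above the screen-wide average plus 3 SD, cut at about 13% in these data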;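 further: forskolin and galanin both at EC90 stimulate the cells; cAMP rise reported by CNG channel membrane potential dye signal; 0% = forskolin plus galanin with DMSO and 100% = forskolin alone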
TAAR1 antag: human TAAR1 antagonism; Q96RJ0; CHO RD-HGA16 TAAR1, Fluo-8 calcium fluorescence, antagonist; inhibition, % at 3 µM; 360,000 tested, 1.5% active; AID 624466;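 active means inhibition above a per-plate cutoff, the mean inhibition of test compounds on that plate plus 3 SD, cut at about 49% in these data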;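 further: 0% = DMSO plus EC80 beta-PEA response and 100% = DMSO alone without agonist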
Target sequence (Q96RJ0 whole entry, looked up): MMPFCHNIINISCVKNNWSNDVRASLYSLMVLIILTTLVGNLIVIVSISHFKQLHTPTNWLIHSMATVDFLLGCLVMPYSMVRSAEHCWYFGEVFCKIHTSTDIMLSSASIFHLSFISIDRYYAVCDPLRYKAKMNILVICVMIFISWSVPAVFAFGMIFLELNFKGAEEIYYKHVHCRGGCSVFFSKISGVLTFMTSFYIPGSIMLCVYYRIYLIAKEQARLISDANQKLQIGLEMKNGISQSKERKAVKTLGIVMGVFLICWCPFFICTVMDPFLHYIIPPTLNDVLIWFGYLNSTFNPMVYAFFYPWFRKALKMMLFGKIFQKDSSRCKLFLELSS
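Assay system: RD-HGA16 CHO cells with stable hTAAR1 and Gα16 / Reagent: EC80 β-phenethylamine stimulus / Doses: 3 µM, single point / Timing: dye loading 75 min at 37 °C, then 30 min room temperature / Measured by: Fluo-8 intracellular calcium dye fluorescence, real-time kinetic reads / Controls: vehicle wells and EC80 agonist wells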
CHO parental Ca: counter-screen: ATP calcium response change in parental CHO cells | parental CHO-K1, ATP-induced calcium, Fluo-8 fluorescence | inhibition, % at 5.6 µM | 330,000 tested, 0.63% active;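 active means inhibition above that plate's mean sample inhibition plus 3 SD, cut at about 26% in these data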;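 further: 0% = ATP-challenged DMSO wells and 100% = DMSO wells without ATP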
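test system = CHO parental line | reagent = ATP stimulus | measured by = intracellular calcium via Fluo-8 no-wash fluorescent dye | control set = ATP and no-ATP DMSO wells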
OX1R antag-1: OX1R (human) antagonism; O43613; OX1R-expressing cells, FRET antagonist read-out; inhibition, % at 6.6 µM; 330,000 tested, 1.8% active; in the data active means inhibition mostly above about 38%, no sharp cut-off; inactive means mostly below about 40%;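 further: 0% = agonist challenge alone and 100% = reference antagonist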
Target sequence (O43613 whole entry, looked up): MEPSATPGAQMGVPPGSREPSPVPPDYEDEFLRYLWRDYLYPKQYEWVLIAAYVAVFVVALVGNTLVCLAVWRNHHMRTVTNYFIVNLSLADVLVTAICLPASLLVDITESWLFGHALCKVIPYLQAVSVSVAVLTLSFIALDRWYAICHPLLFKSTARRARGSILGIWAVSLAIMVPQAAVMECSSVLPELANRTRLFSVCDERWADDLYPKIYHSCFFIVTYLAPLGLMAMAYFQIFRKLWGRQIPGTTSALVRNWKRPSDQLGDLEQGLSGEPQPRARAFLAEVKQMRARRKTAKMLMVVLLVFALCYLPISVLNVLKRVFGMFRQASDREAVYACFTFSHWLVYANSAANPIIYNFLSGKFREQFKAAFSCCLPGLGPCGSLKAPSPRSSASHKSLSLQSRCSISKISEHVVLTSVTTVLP
OX1R antag-2: antagonists of human orexin 1 receptor | O43613 | 330,000 tested, 0.43% active | inhibition, % at 5 µM | CHO/OX1R cells, Fluo-8 calcium fluorescence, orexin A;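 active means inhibition above its plate's threshold, mean inhibition of all tested compounds on the plate plus 3 SD, cut at about 37% in these data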;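 further: 0% = orexin A challenge wells and 100% = SB-334867-A antagonist wells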
TAAR1 agonist: agonists of human TAAR1. Q96RJ0. CHO RD-HGA16 TAAR1, Fluo-8 calcium fluorescence; vehicle wells 0%, saturating PEA agonist 100%. activation, % at 3 µM. 360,000 tested, 0.99% active. AID 624467;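 active means activation above the mean activation of all test compounds in the run plus 3 SD, cut at about 38% in these data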
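Test system: RD-HGA16 (CHO) cells co-expressing Gα16 and hTAAR1 | Doses: Single dose, 3 µM | Schedule: 17-24 h seeding, 75 min 37 °C dye, 30 min RT | Evaluation: % activation from peak over basal fluorescence ratio, DMSO-to-PEA scaled | Technique: Kinetic Fluo-8 calcium fluorescence | Benchmarks: Low control DMSO, high control PEA (EC100)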
TAAR1 nonsel count: counter-screen for TAAR1 antagonists: nonselective antagonists; shares compounds with TAAR1 antag; counterscreen cell line, calcium fluorescence, antagonist mode; inhibition, % at 3 µM; 2,400 tested, 77% active; AID 651780; in the data active means inhibition above about 22%;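 further: CHO-Ga16 host cells stimulated with ATP at an EC80 level; 0% = agonist EC80 plus vehicle and 100% = vehicle without agonist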
TAAR1 ant conf: human TAAR1 antagonism, confirmed | shares compounds with TAAR1 antag | TAAR1-expressing cells, fluorescence antagonist read-out | inhibition, % at 3 µM | 2,400 tested, 40% active | AID 651785; in the data active means inhibition above about 49%;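 further: CHO-Ga16 host cells challenged with agonist PEA near its EC80; 0% = agonist at EC80 plus vehicle and 100% = vehicle with no agonist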
Ga16 ag counter: counter-screen for TAAR1 antagonists: nonselective Ga16 agonists; shares compounds with TAAR1 antag; Ga16-expressing cells, calcium fluorescence, agonist counterscreen; activation, % at 3 µM; 2,400 tested, 18% active; AID 651953; in the data active means activation above about 12%;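 further: 0% = vehicle wells and 100% = saturating stimulus response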
TAAR1 ag count: activates human TAAR1 in antagonist counter-screen; 2,400 tested, 2% active; shares compounds with TAAR1 antag; hTAAR1 cell line, fluorescence activation, agonist mode; activation, % at 3 µM; in the data active means activation above about 37%;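 further: CHO cells stably expressing TAAR1 with calcium dye readout; 0% = DMSO vehicle and 100% = full agonist response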
Numbers without * were called inactive; x = not tested or not shown. Sampled rows, rich in hits. Any-hit rate of the full collection: about 4.2%.

SMILES | GalR3 antagonist | TAAR1 antag | CHO parental Ca | OX1R antag-1 | OX1R antag-2 | TAAR1 agonist | TAAR1 nonsel count | TAAR1 ant conf | Ga16 ag counter | TAAR1 ag count
Cc1cc(Cl)ccc1OCC(=O)NNC(=O)C1CCN(c2ncnc3sc(C)c(C)c23)CC1 | -6 | 78* | 1 | 33* | 21 | 19 | 39* | 52* | 14* | 21
C=C(C)COc1ccc(-c2[nH]ncc2-c2ccccc2)c(O)c1 | -1 | 60* | -3 | 1 | 13 | 20 | -1 | 9 | 1 | 12
O=C(CSc1n[nH]c(=O)[nH]c1=O)c1ccccc1 | 3 | 3 | 2 | 8 | 3 | 9 | x | x | x | x
CCN1CCN(c2ncnc3c2c(-c2ccccc2)cn3-c2ccc(F)cc2)CC1 | 0 | 15 | -10 | 0 | -21 | 12 | x | x | x | x
CCCn1c(SCC(=O)c2c(C)[nH]c(C)c2C(=O)OCC)nc2ccccc21 | -3 | 49* | -31 | 26 | -26 | 12 | 18 | 34 | 10 | 15
Cn1ccnc1C(=O)c1cccc([N+](=O)[O-])c1 | 1 | 3 | -10 | 39 | -18 | 0 | x | x | x | x
C[C@H](NC(=O)c1nc[nH]c1C(=O)NCc1ccc(CNC(=O)OC(C)(C)C)cc1)c1ccccc1 | 7 | 68* | -12 | 2 | -12 | 36 | 38* | 42 | 10 | 17
COc1ccc(-c2ccc3c(n2)CCCN3S(=O)(=O)c2cccs2)cc1 | -4 | 81* | x | x | x | 13 | 42* | 64* | 11 | 13
COc1ccccc1/C=N/NC(=O)C(=O)Nc1ccccc1OC(F)(F)C(F)F | -1 | 10 | -9 | 50 | 1 | 3 | x | x | x | x
COc1ccc(C(=O)COC(=O)C(CCCCN2C(=O)C3C4C=CC(C4)C3C2=O)N2C(=O)C3C4C=CC(C4)C3C2=O)cc1 (configuration not stated) | 2 | 59* | -6 | 15 | -10 | 21 | 33* | 51* | 9 | 9
COc1cccc(-c2nc(C(=O)NCC3CCCO3)cc3c2[nH]c2ccccc23)c1 (configuration not stated) | -9 | 77* | -6 | 18 | -27 | 1 | 26* | 41 | 5 | 2
O=C(NCCc1ccccc1)C1CCN(C2CCN(Cc3ccc(CO)o3)CC2)CC1 | -2 | -12 | -14 | 4 | -10 | 6 | x | x | x | x
CC(C)(C)c1cc(C(=O)N/N=C/c2ccc(-c3ccccc3[N+](=O)[O-])o2)n[nH]1 | -2 | 63* | -5 | 42 | -3 | 5 | 27* | 53* | 7 | 3
CC1=NN(c2nc(N)nc(/C(C#N)=C/c3ccc([N+](=O)[O-])o3)n2)C(C)(C)C1 | -3 | 59* | x | x | x | 22 | 57* | 66* | 23* | 28
CC(OC(=O)c1ccccc1Br)C(=O)Nc1nc(-c2cccc([N+](=O)[O-])c2)cs1 (configuration not stated) | 2 | 6 | -13 | 2 | -16 | 5 | x | x | x | x
CCOc1ccc(CCNc2cc(C)nc3ncnn23)cc1OCC | -1 | -8 | -3 | 6 | -1 | 2 | x | x | x | x
O=C(O)c1cccc(-c2ccc(/C=N/NC(=O)c3cccnc3)o2)c1 | -11 | -4 | -1 | 37 | -8 | -1 | x | x | x | x
O=C1Nc2ccc(Br)cc2C1=C1CCCCC1 | -2 | 76* | -17 | 3 | -1 | 13 | 17 | 36 | 6 | 7
COc1ccccc1C(=O)NCCC(=O)NCC(c1ccccc1)N(C)C (configuration not stated) | -2 | -15 | -14 | 16 | -9 | 1 | x | x | x | x
O=C(O)c1cccc(NC(=S)N/N=C/c2ccccc2OCc2cccc(Br)c2)c1 | -6 | -12 | x | x | x | -1 | x | x | x | x
Cc1cc(C)c(C)c(S(=O)(=O)N2CCC(C(=O)N(C)Cc3nc4ccccc4c(=O)[nH]3)CC2)c1C | -6 | 59* | x | x | x | 34 | 28* | 43 | 8 | 12
COC(=O)c1cccc(S(=O)(=O)N(Cc2ccco2)Cc2cc3ccc(OC)cc3[nH]c2=O)c1 | -4 | 57* | -18 | 40* | 15 | 21 | 33* | 57* | 10 | 7
O=C(NCCc1ccccc1)c1cccc2c1C(=O)c1ccc(N3CCOCC3)cc1S2(=O)=O | -9 | 51* | -9 | 9 | -3 | 27 | 24* | 43 | 10 | 10
COc1cccc(NC(=O)c2cc(-c3ccc(C)o3)nc3ccccc23)c1 | -2 | 55* | -9 | 6 | -17 | 7 | 25* | 42 | 7 | 5
Cc1ccc(-c2nnc(N3CCN(c4ccccn4)CC3)c3ccccc23)cc1 | 1 | 42 | 14 | 11 | -23 | 8 | x | x | x | x
SMILES | GalR3 antagonist | TAAR1 antag | CHO parental Ca | OX1R antag-1 | OX1R antag-2 | TAAR1 agonist | TAAR1 nonsel count | TAAR1 ant conf | Ga16 ag counter | TAAR1 ag count
COc1ccc(C(=O)Nc2ccc(N3CCN(C(=O)c4ccccc4C)CC3)cc2)cc1 | -6 | 65* | -7 | 21 | -6 | 10 | 24* | 37 | 14* | 12
CCOc1ccc(C(C(=O)NCC2CCCO2)N(C(=O)c2snc(C(N)=O)c2N)c2cccc(F)c2)cc1 (configuration not stated) | -5 | 56* | -13 | 13 | -8 | 17 | 28* | 50* | 10 | 23
O=C(COC(=O)c1ccccc1O)Nc1cccnc1Cl | -4 | -2 | 6 | 10 | -4 | 1 | x | x | x | x
CCN(C[C@H]1N[C@@](Cc2ccccc2)(C(=O)OC)[C@H]2C(=O)N(C)C(=O)[C@@H]12)S(=O)(=O)c1ccc(C(F)(F)F)cc1 | -9 | 75* | -30 | -4 | -28 | 14 | 23* | 46 | 8 | 9
COc1cc(NC(=O)[C@@H]2CCCN2S(=O)(=O)c2cccc3cccnc23)cc(OC)c1OC | -6 | 8 | -17 | 28 | -29 | 12 | x | x | x | x
Nc1cc(Cl)ccc1C(=O)OCC(=O)NC1CCCCC1 | -2 | 102* | 30* | 25 | 17 | -2 | 11 | 8 | 3 | 12
COc1cc(OC)cc(OC(=O)c2cccc(S(=O)(=O)N3CCN(C)CC3)c2)c1 | -5 | -3 | -11 | 11 | -11 | 1 | x | x | x | x
COc1ccc(-c2noc(CCCC(=O)Nc3cccnc3)n2)cc1OC | 1 | 1 | 4 | 9 | -6 | 0 | x | x | x | x
